According to ChEMBL document CHEMBL5678815 (Clin Cancer Res, 2017):

Legend:
[1] = test system: Serine/threonine-protein kinase B-raf (Homo sapiens), P15056 [V600E]; assay: Inhibition of human BRAF V600E mutant assessed as remaining activity at 1 uM by ATP-competition binding assay relative to control
Method in brief: (§1)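 KINOMEscan ATP-site-dependent competition binding panel of 395 human kinases, with compound tested at 1 μM. Binding is reported as remaining signal relative to control.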

[2] = biological target: Mitogen-activated protein kinase kinase kinase 13 (Homo sapiens) (UniProt O43283); assay: Inhibition of human LZK assessed as remaining activity at 1 uM by ATP-competition binding assay relative to control
Method in brief: (§2)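 Single-point profiling at 1μM in an ATP-site-dependent competition binding assay across a panel of 395 human kinases, including mutant forms. The read-out is kinase binding signal in the presence of test agent, expressed as inhibition relative to the control signal. This screen assessed noncovalent binding interactions.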

[3] = biological target: Tyrosine-protein kinase CSK (Homo sapiens) (UniProt P41240); assay: Inhibition of human CSK assessed as remaining activity at 1 uM by ATP-competition binding assay relative to control; method in brief: as §1
[4] = biological target: Receptor tyrosine-protein kinase erbB-4 (Homo sapiens) (UniProt Q15303); assay: Inhibition of human ERBB4 assessed as remaining activity at 1 uM by ATP-competition binding assay relative to control; method in brief: as §2
[5] = biological target: Hepatocyte growth factor receptor (Homo sapiens) (UniProt P08581); assay: Inhibition of human MET assessed as remaining activity at 1 uM by ATP-competition binding assay relative to control; method in brief: as §2
[6] = biological target: Calcium/calmodulin-dependent protein kinase type II subunit alpha (Homo sapiens) (UniProt Q9UQM7); assay: Inhibition of human CAMK2A assessed as remaining activity at 1 uM by ATP-competition binding assay relative to control; method in brief: as §1
[7] = biological target: SRSF protein kinase 2 (Homo sapiens) (UniProt P78362); assay: Inhibition of human SRPK2 assessed as remaining activity at 1 uM by ATP-competition binding assay relative to control
Method in brief: (§3)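 Single-concentration (1 μM) screen in an ATP-site-dependent competition binding assay (KINOMEscan, outsourced) covering 395 human kinases, mutants included. Non-covalent binding was read as the remaining signal relative to the control signal.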

[8] = biological target: Casein kinase I isoform gamma-2 (Homo sapiens) (UniProt P78368); assay: Inhibition of human CSNK1G2 assessed as remaining activity at 1 uM by ATP-competition binding assay relative to control; method in brief: as §1
[9] = biological target: 5'-AMP-activated protein kinase catalytic subunit alpha-2 (Homo sapiens) (UniProt P54646); assay: Inhibition of human AMPK-alpha2 assessed as remaining activity at 1 uM by ATP-competition binding assay relative to control; method in brief: as §1
[10] = test system: Receptor-type tyrosine-protein kinase FLT3 (Homo sapiens), P36888 [D835H]; assay: Inhibition of human FLT3 D835H mutant assessed as remaining activity at 1 uM by ATP-competition binding assay relative to control; method in brief: as §2
[11] = biological target: Non-receptor tyrosine-protein kinase TNK1 (Homo sapiens) (UniProt Q13470); assay: Inhibition of human TNK1 assessed as remaining activity at 1 uM by ATP-competition binding assay relative to control; method in brief: as §3
[12] = biological target: Mitogen-activated protein kinase 6 (Homo sapiens) (UniProt Q16659); assay: Inhibition of human ERK3 assessed as remaining activity at 1 uM by ATP-competition binding assay relative to control; method in brief: as §2
[13] = biological target: Serine/threonine-protein kinase PAK 4 (Homo sapiens) (UniProt O96013); assay: Inhibition of human PAK4 assessed as remaining activity at 1 uM by ATP-competition binding assay relative to control; method in brief: as §2
[14] = biological target: Receptor-interacting serine/threonine-protein kinase 2 (Homo sapiens) (UniProt O43353); assay: Inhibition of human RIPK2 assessed as remaining activity at 1 uM by ATP-competition binding assay relative to control; method in brief: as §3
[15] = biological target: Serine/threonine-protein kinase TNNI3K (Homo sapiens) (UniProt Q59H18); assay: Inhibition of human TNNI3K assessed as remaining activity at 1 uM by ATP-competition binding assay relative to control; method in brief: as §3
[16] = biological target: Serine/threonine-protein kinase 3 (Homo sapiens) (UniProt Q13188); assay: Inhibition of human MST2 assessed as remaining activity at 1 uM by ATP-competition binding assay relative to control; method in brief: as §2
[17] = biological target: Cyclin-dependent kinase 15 (Homo sapiens) (UniProt Q96Q40); assay: Inhibition of human PFTAIRE2 assessed as remaining activity at 1 uM by ATP-competition binding assay relative to control; method in brief: as §2

Sequence of Tyrosine-protein kinase CSK (Homo sapiens) (P41240 2-450 limits assumed): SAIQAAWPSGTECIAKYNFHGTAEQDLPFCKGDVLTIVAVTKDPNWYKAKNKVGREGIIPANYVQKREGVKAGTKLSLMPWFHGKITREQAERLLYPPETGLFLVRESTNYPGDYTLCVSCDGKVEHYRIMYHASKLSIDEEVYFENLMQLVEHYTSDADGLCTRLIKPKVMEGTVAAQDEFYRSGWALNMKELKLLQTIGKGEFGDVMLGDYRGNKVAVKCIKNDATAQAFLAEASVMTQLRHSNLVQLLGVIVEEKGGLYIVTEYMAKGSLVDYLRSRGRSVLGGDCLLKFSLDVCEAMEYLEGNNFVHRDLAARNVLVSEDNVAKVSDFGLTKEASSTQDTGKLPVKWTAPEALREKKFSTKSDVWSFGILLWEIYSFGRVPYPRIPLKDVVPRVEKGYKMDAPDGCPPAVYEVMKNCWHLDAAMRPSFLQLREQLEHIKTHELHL
Sequence of Serine/threonine-protein kinase PAK 4 (Homo sapiens) (O96013 whole entry, looked up): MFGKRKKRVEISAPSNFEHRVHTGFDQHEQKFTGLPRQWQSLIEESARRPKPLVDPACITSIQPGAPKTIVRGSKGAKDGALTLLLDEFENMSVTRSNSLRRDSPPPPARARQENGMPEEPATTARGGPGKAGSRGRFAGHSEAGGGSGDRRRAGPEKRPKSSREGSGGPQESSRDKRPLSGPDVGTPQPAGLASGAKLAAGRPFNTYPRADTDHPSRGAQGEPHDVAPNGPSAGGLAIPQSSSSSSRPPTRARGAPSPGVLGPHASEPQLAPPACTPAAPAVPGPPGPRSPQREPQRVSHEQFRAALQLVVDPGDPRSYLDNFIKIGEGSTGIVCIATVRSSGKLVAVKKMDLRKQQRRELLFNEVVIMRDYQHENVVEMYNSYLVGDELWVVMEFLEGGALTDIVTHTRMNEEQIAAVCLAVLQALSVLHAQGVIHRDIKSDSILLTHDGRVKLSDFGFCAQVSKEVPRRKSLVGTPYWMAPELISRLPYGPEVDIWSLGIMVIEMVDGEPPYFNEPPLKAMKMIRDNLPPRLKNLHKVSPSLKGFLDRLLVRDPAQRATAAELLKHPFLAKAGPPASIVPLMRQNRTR
Sequence of Calcium/calmodulin-dependent protein kinase type II subunit alpha (Homo sapiens) (Q9UQM7 whole entry): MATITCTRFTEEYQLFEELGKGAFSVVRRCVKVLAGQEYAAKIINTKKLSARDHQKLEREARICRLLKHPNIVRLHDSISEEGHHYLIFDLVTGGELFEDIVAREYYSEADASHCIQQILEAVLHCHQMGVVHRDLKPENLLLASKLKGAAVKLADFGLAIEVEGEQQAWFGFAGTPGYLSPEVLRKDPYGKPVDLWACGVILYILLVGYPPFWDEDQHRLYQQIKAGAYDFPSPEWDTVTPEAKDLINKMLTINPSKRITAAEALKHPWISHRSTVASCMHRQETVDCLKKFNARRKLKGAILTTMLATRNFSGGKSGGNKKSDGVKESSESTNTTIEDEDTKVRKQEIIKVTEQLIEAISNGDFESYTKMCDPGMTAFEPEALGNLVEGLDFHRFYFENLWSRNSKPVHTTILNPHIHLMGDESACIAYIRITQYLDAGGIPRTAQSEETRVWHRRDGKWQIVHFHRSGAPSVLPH
Sequence of Casein kinase I isoform gamma-2 (Homo sapiens) (P78368 whole entry, looked up, canonical isoform): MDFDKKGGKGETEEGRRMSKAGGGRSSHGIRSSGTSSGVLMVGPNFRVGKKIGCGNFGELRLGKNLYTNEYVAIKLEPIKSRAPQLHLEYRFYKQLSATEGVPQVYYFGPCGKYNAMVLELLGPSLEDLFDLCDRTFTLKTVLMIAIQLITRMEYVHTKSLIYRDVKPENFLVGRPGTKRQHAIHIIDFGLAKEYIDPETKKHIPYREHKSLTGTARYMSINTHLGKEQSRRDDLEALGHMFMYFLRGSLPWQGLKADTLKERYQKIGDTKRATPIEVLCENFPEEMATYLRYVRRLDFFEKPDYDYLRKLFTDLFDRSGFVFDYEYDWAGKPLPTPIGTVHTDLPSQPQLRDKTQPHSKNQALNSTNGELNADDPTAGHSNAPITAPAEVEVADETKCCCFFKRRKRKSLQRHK
Sequence of Serine/threonine-protein kinase 3 (Homo sapiens) (Q13188 whole entry): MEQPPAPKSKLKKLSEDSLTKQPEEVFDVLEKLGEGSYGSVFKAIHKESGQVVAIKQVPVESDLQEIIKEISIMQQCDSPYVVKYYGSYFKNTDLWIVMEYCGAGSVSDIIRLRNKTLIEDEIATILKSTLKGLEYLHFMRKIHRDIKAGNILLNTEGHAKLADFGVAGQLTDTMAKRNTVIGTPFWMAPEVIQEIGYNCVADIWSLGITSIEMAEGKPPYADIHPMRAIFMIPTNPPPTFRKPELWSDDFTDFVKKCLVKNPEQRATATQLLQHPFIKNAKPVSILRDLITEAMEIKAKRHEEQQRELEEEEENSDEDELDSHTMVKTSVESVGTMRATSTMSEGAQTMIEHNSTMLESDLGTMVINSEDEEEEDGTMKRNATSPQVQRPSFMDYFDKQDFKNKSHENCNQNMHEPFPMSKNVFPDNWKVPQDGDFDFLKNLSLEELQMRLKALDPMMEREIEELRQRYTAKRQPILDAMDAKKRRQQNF
Sequence of Receptor-interacting serine/threonine-protein kinase 2 (Homo sapiens) (O43353 whole entry): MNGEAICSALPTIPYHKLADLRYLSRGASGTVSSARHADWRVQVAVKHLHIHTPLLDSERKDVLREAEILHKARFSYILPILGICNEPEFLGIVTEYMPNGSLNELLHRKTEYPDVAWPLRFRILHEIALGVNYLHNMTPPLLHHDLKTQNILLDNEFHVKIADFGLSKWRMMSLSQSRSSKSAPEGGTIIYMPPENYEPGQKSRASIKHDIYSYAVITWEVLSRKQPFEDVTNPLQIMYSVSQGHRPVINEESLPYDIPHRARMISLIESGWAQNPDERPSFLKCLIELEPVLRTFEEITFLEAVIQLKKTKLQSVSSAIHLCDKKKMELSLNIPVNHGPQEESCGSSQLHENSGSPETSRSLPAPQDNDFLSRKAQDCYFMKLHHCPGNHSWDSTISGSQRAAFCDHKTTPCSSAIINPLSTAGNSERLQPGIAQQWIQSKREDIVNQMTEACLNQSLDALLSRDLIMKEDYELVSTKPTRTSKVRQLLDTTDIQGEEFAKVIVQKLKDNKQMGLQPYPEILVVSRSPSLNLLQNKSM
Sequence of 5'-AMP-activated protein kinase catalytic subunit alpha-2 (Homo sapiens) (P54646 whole entry, looked up): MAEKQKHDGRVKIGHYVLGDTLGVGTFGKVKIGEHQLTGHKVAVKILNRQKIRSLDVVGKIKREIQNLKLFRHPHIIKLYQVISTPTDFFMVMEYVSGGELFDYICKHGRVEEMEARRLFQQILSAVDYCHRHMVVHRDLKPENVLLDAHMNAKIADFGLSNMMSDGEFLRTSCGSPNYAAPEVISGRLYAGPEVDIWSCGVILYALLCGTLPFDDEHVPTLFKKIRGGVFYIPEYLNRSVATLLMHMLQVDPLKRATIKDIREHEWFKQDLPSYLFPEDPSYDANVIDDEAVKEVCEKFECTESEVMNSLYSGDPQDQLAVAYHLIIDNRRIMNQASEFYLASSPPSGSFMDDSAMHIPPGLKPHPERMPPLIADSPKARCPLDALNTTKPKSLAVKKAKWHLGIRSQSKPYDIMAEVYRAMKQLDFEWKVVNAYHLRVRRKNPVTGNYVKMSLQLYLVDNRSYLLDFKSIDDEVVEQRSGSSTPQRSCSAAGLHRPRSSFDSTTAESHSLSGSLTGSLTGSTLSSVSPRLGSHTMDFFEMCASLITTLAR
Sequence of Mitogen-activated protein kinase 6 (Homo sapiens) (Q16659 whole entry): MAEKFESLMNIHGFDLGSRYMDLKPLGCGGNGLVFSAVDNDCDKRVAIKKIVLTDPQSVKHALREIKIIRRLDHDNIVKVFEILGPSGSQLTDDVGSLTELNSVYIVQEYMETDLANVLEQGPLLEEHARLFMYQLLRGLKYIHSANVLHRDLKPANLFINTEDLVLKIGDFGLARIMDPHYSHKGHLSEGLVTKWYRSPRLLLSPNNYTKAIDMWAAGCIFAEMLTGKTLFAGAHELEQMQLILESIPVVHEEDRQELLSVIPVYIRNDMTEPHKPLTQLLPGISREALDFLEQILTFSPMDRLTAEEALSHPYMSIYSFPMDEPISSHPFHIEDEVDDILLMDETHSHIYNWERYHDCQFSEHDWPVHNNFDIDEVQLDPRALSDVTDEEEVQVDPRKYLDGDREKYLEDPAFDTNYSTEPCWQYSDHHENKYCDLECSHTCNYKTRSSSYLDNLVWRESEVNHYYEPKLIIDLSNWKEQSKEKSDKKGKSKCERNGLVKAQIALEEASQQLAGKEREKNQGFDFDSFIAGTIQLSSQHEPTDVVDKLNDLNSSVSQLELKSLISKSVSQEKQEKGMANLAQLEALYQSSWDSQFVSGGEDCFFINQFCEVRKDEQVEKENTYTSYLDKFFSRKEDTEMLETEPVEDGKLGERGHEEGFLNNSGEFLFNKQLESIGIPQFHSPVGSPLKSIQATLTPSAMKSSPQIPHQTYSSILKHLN
Sequence of Non-receptor tyrosine-protein kinase TNK1 (Homo sapiens) (Q13470 whole entry): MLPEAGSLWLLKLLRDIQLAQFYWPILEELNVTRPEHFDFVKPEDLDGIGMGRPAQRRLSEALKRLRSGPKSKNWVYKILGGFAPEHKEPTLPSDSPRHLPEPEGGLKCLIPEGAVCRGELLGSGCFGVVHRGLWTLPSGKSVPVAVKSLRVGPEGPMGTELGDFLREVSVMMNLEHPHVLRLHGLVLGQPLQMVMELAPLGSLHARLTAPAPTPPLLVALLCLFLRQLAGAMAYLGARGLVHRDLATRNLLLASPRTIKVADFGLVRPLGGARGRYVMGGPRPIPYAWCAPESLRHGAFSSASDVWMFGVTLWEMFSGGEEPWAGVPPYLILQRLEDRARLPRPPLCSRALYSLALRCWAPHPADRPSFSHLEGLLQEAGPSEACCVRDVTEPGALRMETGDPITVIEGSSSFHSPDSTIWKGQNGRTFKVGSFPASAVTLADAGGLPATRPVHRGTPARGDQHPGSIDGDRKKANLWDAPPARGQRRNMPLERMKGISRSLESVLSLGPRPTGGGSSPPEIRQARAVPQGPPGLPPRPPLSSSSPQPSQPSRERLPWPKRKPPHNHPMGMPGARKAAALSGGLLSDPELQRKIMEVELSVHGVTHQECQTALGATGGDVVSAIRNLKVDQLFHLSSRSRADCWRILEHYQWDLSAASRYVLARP

Structure (SMILES): CC#CC(=O)N1CCC[C@H]1c1nc(-c2ccc(C(=O)Nc3ccccn3)cc2)c2c(N)nccn12 [ACALABRUTINIB]
- Activity [1]: 44%
- Activity [2]: 83%
- Activity [3]: 86%
- Activity [4]: 4.3%
- Activity [5]: 91%
- Activity [6]: 90%
- Activity [7]: 85%
- Activity [8]: 82%
- Activity [9]: 84%
- Activity [10]: 86%
- Activity [11]: 90%
- Activity [12]: 94%
- Activity [13]: 88%
- Activity [14]: 60%
- Activity [15]: 38%
- Activity [16]: 65%
- Activity [17]: 76%
